Assay outcomes from PubChem BioAssay.
AHR act: AHR activators, primary screen, cell-based, luminescence, luciferase reporter, human | AHR-responsive luciferase reporter cells | 2.5% of 320,000 active | Aryl hydrocarbon receptor (Homo sapiens), P35869 | activation, % at 5 µM; in the data active means activation above about 47%;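 further: 0% = vehicle wells and 100% = reference agonist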
Target sequence (P35869 whole entry, looked up): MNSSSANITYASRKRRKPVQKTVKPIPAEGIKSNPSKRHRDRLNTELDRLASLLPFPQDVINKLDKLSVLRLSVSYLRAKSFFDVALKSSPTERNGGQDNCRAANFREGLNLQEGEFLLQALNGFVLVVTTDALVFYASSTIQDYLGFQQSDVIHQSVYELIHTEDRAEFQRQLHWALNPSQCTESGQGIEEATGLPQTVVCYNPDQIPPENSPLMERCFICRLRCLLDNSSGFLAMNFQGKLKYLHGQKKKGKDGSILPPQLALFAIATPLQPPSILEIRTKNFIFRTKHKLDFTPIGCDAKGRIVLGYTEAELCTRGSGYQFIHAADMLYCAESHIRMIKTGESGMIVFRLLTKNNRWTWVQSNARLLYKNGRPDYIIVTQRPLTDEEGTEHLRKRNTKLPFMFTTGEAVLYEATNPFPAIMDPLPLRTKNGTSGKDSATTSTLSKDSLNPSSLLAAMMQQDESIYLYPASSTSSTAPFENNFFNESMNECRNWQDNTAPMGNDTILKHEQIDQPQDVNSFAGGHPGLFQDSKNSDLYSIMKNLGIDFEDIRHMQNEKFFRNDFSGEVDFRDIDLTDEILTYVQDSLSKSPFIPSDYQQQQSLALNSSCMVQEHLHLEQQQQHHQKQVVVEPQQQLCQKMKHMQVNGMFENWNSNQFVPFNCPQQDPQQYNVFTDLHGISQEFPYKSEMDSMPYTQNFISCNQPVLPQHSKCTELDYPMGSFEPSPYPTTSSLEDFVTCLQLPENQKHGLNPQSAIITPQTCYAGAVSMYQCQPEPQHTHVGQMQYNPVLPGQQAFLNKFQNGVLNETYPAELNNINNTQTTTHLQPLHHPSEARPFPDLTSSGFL
GASC-1 inh: inhibitors of GASC-1 histone demethylase, primary screen, biochemical, fluorescence, DELFIA europium; Lysine-specific demethylase 4C (Homo sapiens), Q9H3R0; GST-JMJD2C(1-420) H3K9me3 demethylation; inhibition, % at 2.35 µM; 0.069% of 330,000 active; AID 2099, 2009;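 active means more than half of a compound's replicate wells show inhibition beyond 50%, single wells judged on their own value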;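 further: signal counts dimethyl H3K9 product captured on neutravidin plate; 0% = median of DMSO wells and 100% = 0.3 times that DMSO median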
FXN GAA850 act: FXN promoter activators, primary screen, cell-based, luciferase luminescence, HEK293 lucGAA850; 0.56% of 360,000 active; activation, % at 6 µM; HEK293 lucGAA850 FXN promoter luciferase reporter, 24 h; percent of 10 µM SAHA response;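 active means activation above the average of all compounds screened plus 3 SD, cutoff fixed separately per campaign, cut at about 7.5% in these data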;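 further: 0% = DMSO wells and 100% = 10 µM SAHA wells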
SR-BI DiI-HDL act: activators of SR-BI mediated DiI-HDL uptake, primary screen, ldlA[mSR-BI] CHO cells, DiI fluorescence; 3 h; 100 = double the neutral-control signal; activation, % at 12.5 µM; 0.096% of 320,000 active;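 active means mean replicate activation of at least 60% and every replicate at or above 60%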;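 further: 0% = median plate neutral-control signal and 100% = twice that signal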
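material = CHO ldlA[mSR-BI] cells | medium = Ham's F12 with 0.5% BSA, HEPES 25 mM, pH 7.4 | reagent = fluorescent DiI-HDL, 10 µg/mL final | compound dosing = single-point compound dose | incubation = 3 h, 37 °C | measured by = bottom-read fluorescence, 550/595 nm | measure = HDL uptake via cellular fluorescence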
SR-BI DiI inh: inhibitors of SR-BI mediated HDL lipid uptake, primary screen, ldlA[mSR-BI] cells, fluorescence, single point; ldlA[mSR-BI] CHO cells, DiI-HDL uptake fluorescence, 3 h; inhibition, % at 12.5 µM; 0.96% of 320,000 active;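 active means mean replicate inhibition of at least 70% and a set share of replicates each scoring 70 or more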;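 further: 0% = median of neutral control wells and 100% = median of positive control wells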
* marks the source's active call; other numbers are inactive results; u = inconclusive; x = no result given. Shown are actives, neighbours in structure and some others; about 3.7% of the full set was active somewhere.

SMILES	AHR act	GASC-1 inh	FXN GAA850 act	SR-BI DiI-HDL act	SR-BI DiI inh
O=C(CC1Nc2ccccc2NC1=O)NCc1cccnc1 (stereo not drawn)	48.8*	4.6	0.5	12.7	-12.7
COc1ccc(Br)cc1CN(C)C(C)C(=O)Nc1cc([N+](=O)[O-])ccc1OC (stereo not drawn)	28.6	6.1	0.9	-39.2	39.2
CC(C)(C)c1csc(SCC(=O)Nc2ccc(Cl)cn2)n1	-2.1	6.5	-0.5	9.8	-9.8
CC(C)NC(=O)Nc1ccc2c(c1)C(=O)N([C@H](C)CO)C[C@H](C)[C@@H](CN(C)Cc1ccc(C(F)(F)F)cc1)OCCCC[C@H](C)O2	x	x	0.6	x	x
CC(C)CNC(=O)C1(C)CCCCCN1C(=O)c1cc(C#N)cs1 (stereo not drawn)	x	x	-0.6	x	x
CC(C)C[C@H]1CNC(=S)N1CC1CCCN1C[C@H](Cc1ccc(O)cc1)N1C[C@H](Cc2ccccc2)N(CC2CCCCCC2)C1=S (stereo partly drawn)	x	x	0.6	10.5	-10.5
Cc1ccc(/C=N/Nc2nc(C(C)(C)C)cs2)o1	50.3*	-16.9	3.1	-4.3	21.4
COc1ccc(/C=N/Nc2nc(-c3ccc(Cl)cc3)cc(C(F)(F)F)n2)c(OC)c1	10.7	-2.3	0.6	-80.4	80.4*
COc1ccc(C(=O)c2oc3nc(C)cc(C)c3c2N)cc1	-5.7	1.5	1.1	-6.6	6.6
CCC1CCCCN1CCCNC(=O)CN1C(=O)COc2ccc(S(=O)(=O)N3CCOCC3)cc21 (stereo not drawn)	-0.1	23.0	2.9	2.3	-2.3
COC(=O)c1ccc(C2/C(=C(/O)c3ccc4c(c3)CC(C)O4)C(=O)C(=O)N2Cc2ccncc2)cc1 (stereo not drawn)	-0.8	-4.8	-1.8	7.9	-7.9
CC(C)(C)c1cc(C(=O)N/N=C/c2ccccc2O)n(-c2ccccc2)n1	4.8	6.9	-0.2	-100.1	100.1*
CCc1ccc(Nc2nnc(SCC(=O)Nc3sccc3C(N)=O)s2)cc1	60.3*	1.3	-2.5	-12.8	12.8
CSc1nc2ccc(NC(=O)C3CC(=O)N(Cc4ccccc4)C3)cc2s1 (stereo not drawn)	6.2	15.3	1.0	-15.7	15.7
CCOC(=O)N1CCN(C(=O)c2cccn3c(=O)c4sccc4nc23)CC1	1.6	x	0.8	15.7	-15.7
CN(C)S(=O)(=O)c1cc(NC(=O)c2ccc(-n3ccnc3)c([N+](=O)[O-])c2)ccc1Cl	53.1*	-6.8	0.2	-62.6	62.6
Cc1noc(C)c1CSc1nnnn1-c1ccc(Cl)cc1	0.1	12.6	-1.2	0.7	-0.7
COc1ccc(CCn2c(=N)c(S(=O)(=O)c3ccc(Cl)cc3)cc3c(=O)n4ccccc4nc32)cc1	-3.0	u	-0.2	19.3	-19.3
Nc1ccc(CNC(=O)OCC2c3ccccc3-c3ccccc32)cc1	55.5*	-0.5	1.6	-23.6	23.6
Cc1cccc(-c2ocnc2C(=O)Nc2ccccc2NC(=O)c2ccccn2)c1	55.8*	-2.1	0.7	x	x
CCOC(=O)C1CCN(C(=O)/C=C/c2ccc(S(=O)(=O)N3CCOCC3)cc2)CC1	-0.7	9.5	-2.1	63.5*	-63.5
Cc1cc(C=O)c2c(c1)C=CC1(Oc3ccccc3C(=O)N1C)O2 (stereo not drawn)	0.7	8.9	x	x	x
COc1cc(CNn2cn[nH]c2=S)cc(Cl)c1OCc1ccc(F)cc1	87.3*	-2.9	2.4	-29.1	29.1
CC1CCCCN1CCCNC(=O)Cn1c(=O)c2cccn2c2ccccc21 (stereo not drawn)	1.1	23.6	-0.1	-3.0	3.0
COc1cc(-c2nc(-c3ccccc3)c(-c3cccs3)[nH]2)cc(OC)c1OC	70.1*	4.4	-7.2	-43.3	43.3
SMILES	AHR act	GASC-1 inh	FXN GAA850 act	SR-BI DiI-HDL act	SR-BI DiI inh
CCC(CO)Oc1cc(NC(=O)c2cccc(C)c2)c2ncn(C(C)C)c2c1 (stereo not drawn)	6.4	0.8	0.7	-59.2	59.2
COc1cc(OC)cc(-c2sc3ccc(OC)cc3c2-c2ccc(O)cc2)c1	35.4	2.3	3.8	-62.6	62.6
COc1ccc(/C=C\C(=O)NCC(=O)N/N=C/c2ccc(O)cc2O)cc1	1.3	3.0	1.2	x	x
O=C(CSc1nnc(SCc2ccc(Cl)cc2)s1)N/N=C/c1c[nH]c2ccccc12	25.7	-3.3	0.5	x	x
COc1ccc(C(=O)NC(C)Cc2c[nH]c3ccccc23)cc1 (stereo not drawn)	x	x	2.2	x	x
O=C1c2ccccc2NC(c2ccco2)N1O (stereo not drawn)	12.2	-9.1	-1.1	9.8	-9.8
O=C(Nc1cccc(-c2csc(Nc3cccc(C(F)(F)F)c3)n2)c1)c1ccccc1	46.8	16.1	-0.5	-78.3	78.3*
NNC(=O)c1oc2nc(-c3cccs3)cc(-c3ccco3)c2c1N	48.5*	0.8	-0.7	-16.0	16.0
CCS(=O)(=O)c1cc([N+](=O)[O-])c(Sc2ccccc2NC(C)=O)s1	13.3	55.6	0.7	12.1	-12.1
C=C(CN(C)C)C(=O)c1ccc2c(c1)OCO2	x	x	-14.9	-109.4	109.4*
Cc1sc(NC(=S)NC(=O)C2CCCCC2)c(C(N)=O)c1C	56.3*	-1.3	-0.7	-4.2	4.2
CC(C)NC(=O)C1(C)CCN1C(=O)C1(c2ccccc2)CCCC1 (stereo not drawn)	x	x	-1.2	x	x
O=C(/C=C/c1ccc(F)cc1)c1ccccc1Br	-2.8	-0.8	9.3*	18.5	-18.5
COc1ccccc1/C=C/C(=O)Nc1cccc(C(C)=O)c1	6.3	-16.5	1.0	-75.9	75.9*
O=C1OC(Cc2ccccn2)C(=O)C1=C1SCCS1 (stereo not drawn)	60.0*	4.8	1.6	25.6	-25.6
CC(C)C(=O)N1CCN(c2ccccc2NC(=O)c2ccc(C#N)cc2F)CC1	32.2	48.8	0.9	-36.0	36.0
Cc1cc(F)ccc1NS(=O)(=O)c1c(C(=O)N2CCOCC2)c(C)n(C)c1C	-1.7	-0.8	0.6	9.0	-9.0
COc1cc(/C=N/NC(=O)C(Cc2c[nH]c3ccccc23)NC(=O)OCC(C)C)cc([N+](=O)[O-])c1OCc1ccccc1 (stereo not drawn)	64.2*	-11.7	2.5	-21.1	21.1
C=CCN1CCS(=O)(=O)N(Cc2ccccc2)[C@@H](C(C)C)C1=O	x	x	0.6	-53.5	53.5
COc1ccc(-c2cc(C#N)nc(NN)n2)cc1	46.4	-11.6	-1.4	-5.5	5.5
Cc1ccc(-c2nc3nc4ccccc4nc3n2Cc2ccco2)cc1	32.6	5.8	2.5	-12.9	12.9
CCNc1nc(Nc2ccc(C)c(Cl)c2)c2cnn(C)c2n1	53.8*	5.5	2.7	-12.8	12.8
O=C(CSc1ccc(Br)cc1)NCC(c1ccco1)N1CCCCC1 (stereo not drawn)	2.6	10.9	0.4	12.9	-12.9
COc1cccc(OC)c1C(=O)Nc1ccc(N2CCCC2)cc1	49.5*	-16.4	1.0	0.2	-0.2
c1ccc2c(c1)-c1cccc3c1c-2cc1ccccc13	101.8*	14.3	x	x	x
CCOc1cc(C(=O)Nc2ccc3c(c2)OCO3)ccc1OC(F)F	50.6*	3.0	4.9	-88.7	88.7*
COc1ccc(C(=O)Nc2cccc3cccnc23)cc1OC	16.6	-2.4	2.0	-78.9	78.7*
